Screening data (PubChem)
ROMK primary: modulators of human ROMK potassium channel. P48048. Tet-inducible ROMK, thallium flux fluorescence; actives lie on both sides. B-score at 10 µM. hit rate 2% among 130,000;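 active means signal ratio slope over the read window, or its plate-corrected B-score, at least 3 SD from the plate mean, either direction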;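 further: B-score of the F/F0 ratio slope over 7 to 12 s after thallium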
KCC2 mod: modulators of human KCC2 chloride dependent transport. Q9H2X9. KCC2 cells, thallium flux FluoZin-2 fluorescence. B-score of Tl+ flux slope (higher = more flux/activation; lower = inhibition) at 10 µM. hit rate 2.2% among 190,000;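 active means thallium flux slope and its plate-corrected score both differing from the plate sample mean at a set confidence after two filtering rounds, in either direction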;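 further: slope of fluorescence scaled to starting intensity during 10 to 20 s after thallium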
Target sequence (Q9H2X9 whole entry, looked up): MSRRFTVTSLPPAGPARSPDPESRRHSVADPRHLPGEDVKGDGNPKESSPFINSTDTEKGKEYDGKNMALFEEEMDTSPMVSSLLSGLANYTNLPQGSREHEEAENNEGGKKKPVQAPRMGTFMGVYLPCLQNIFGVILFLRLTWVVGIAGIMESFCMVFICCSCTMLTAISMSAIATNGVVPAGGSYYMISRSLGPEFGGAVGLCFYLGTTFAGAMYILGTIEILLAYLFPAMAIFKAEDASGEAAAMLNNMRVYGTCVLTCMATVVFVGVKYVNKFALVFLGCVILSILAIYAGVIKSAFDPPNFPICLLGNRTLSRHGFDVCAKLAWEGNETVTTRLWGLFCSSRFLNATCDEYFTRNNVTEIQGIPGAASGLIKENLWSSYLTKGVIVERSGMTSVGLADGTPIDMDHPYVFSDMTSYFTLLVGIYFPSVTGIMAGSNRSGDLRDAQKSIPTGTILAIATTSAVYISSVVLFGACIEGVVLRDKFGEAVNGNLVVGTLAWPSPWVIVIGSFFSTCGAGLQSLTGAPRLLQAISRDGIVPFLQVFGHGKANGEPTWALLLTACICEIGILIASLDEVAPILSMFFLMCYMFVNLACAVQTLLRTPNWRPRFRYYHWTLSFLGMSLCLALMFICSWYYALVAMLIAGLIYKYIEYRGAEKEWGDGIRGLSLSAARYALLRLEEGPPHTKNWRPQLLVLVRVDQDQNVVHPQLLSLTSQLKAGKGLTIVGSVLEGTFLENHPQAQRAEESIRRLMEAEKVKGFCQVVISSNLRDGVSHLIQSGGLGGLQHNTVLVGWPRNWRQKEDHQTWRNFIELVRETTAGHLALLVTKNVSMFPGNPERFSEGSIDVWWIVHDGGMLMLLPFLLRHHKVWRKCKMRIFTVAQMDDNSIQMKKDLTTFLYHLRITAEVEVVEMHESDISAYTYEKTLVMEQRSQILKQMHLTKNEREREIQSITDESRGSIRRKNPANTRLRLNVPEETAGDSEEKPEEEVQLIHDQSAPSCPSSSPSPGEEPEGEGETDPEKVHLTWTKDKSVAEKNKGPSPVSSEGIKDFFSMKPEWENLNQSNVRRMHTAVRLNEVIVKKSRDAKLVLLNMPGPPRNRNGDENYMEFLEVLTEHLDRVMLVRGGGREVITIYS
Dynein cargo inh: blocks dynein driven cargo transport along microtubules | z-score, hits read low | hit rate 0.47% among 220,000 | 3617.4 mouse cells, GR-EGFP nuclear translocation imaging; test concentration mostly 20 µM; stimulated with dexamethasone, 1 µM; stronger effect = lower value;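 active means plate z-score of nuclear minus cytoplasmic receptor signal below a set negative limit, without overly bright fluorescence or cell loss, cut at about -3.5 in these data, passing the limit was not always enough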;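 further: z-score of nuclear minus cytoplasmic ring GR-EGFP intensity difference per well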
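Schedule: 48 h induction, then 1 h compound, then 30 min agonist, 37 °C. Buffer or medium: tetracycline-free induction medium containing charcoal-stripped FBS. Reagent: 1.0 µM final dexamethasone stimulus. Evaluation: nuclear versus cytoplasmic GR-EGFP signal, averaged per well. Signal: high-content fluorescence imaging after fixation.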
DTT redox prof: compounds producing H2O2 with reducing agent – biochemical, NIH compound library profiling, artefact control for MLSCN library redox annotation, primary screen; activation, % at 10 µM; AID 878; DTT-dependent redox cycling H2O2, phenol red/HRP absorbance; 100% = 100 µM peroxide control, 0% = buffer; hit rate 0.03% among 200,000;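 active means activation of at least 50% relative to the plate's high and low controls in the primary single-dose screen; inactive means activation below 50%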;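 further: compound incubated with DTT at 0.8 mM final as the reducing agent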
Autophagy HCS: modulators of autophagy; MEF GFP-LC3 puncta imaging; test concentration mostly 10 µM; calls only at 10 µM (by protocol); hit rate 0.98% among 190,000; AID 463193;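 active means percentage of spot-positive cells more than 3 SD above its plate mean, without a fluorescence outlier flag or 80% toxicity; inconclusive means no clear call, values can overlap the other calls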;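 further: spot-positive cell cutoff set from DMSO-treated cells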
KCC2 sec1: KCC2 (human) modulation, secondary assay; shares compounds with KCC2 mod; HEK293-KCC2, thallium flux, FluoZin2 fluorescence; stronger effect = higher value; normalised thallium flux (F/F0 slope) at 10 µM; hit rate 15% among 3,700; AID 1713;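 active means thallium flux slope above the same plate's solvent-only control mean plus 3 SD; inconclusive means the two replicate wells disagree; inactive means no significant difference from solvent-only control wells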
KCC2 bumet counter: thallium flux despite bumetanide block in KCC2 cells, secondary assay 3; HEK293-KCC2 + bumetanide/ouabain, thallium flux FluoZin2; stronger effect = higher value; hit rate 49% among 3,700; normalized thallium flux at 10 µM; shares compounds with KCC2 mod;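 active means thallium entry rate above the same plate's blocked-transporter control wells by more than 3 SD; inconclusive means the two repeat wells disagree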;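 further: raw slope of fluorescence over initial fluorescence between 10 and 20 s after thallium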
KCC2 sec2: confirmation of human KCC2 transport modulators; shares compounds with KCC2 mod; HEK293-KCC2, thallium flux FluoZin2 fluorescence; actives lie on both sides; F/F0 rise rate, 10–20 s post-thallium; normalized thallium flux at 10 µM; hit rate 23% among 3,700; AID 1715;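 active means thallium flux slope more than 3 SD above or below the plate's solvent-only control mean, mostly below; inconclusive means the two repeat wells disagreed; inactive means no significant shift from solvent-only controls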;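 further: raw slope with 0.1% DMSO as baseline and bumetanide as block control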
HEK counter1: counter-screen for KCC2 modulators: effect in parental HEK293 cells. shares compounds with KCC2 mod. thallium flux FluoZin2, ouabain; baseline-ratio fluorescence slope, 10–20 s after thallium. thallium flux rate (normalised fluorescence) at 10 µM. hit rate 46% among 3,700. AID 1716;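 active means thallium flux rate significantly above the same plate's solvent-only control wells, beyond their mean plus 3 SD; inconclusive means the two replicate wells gave conflicting results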
KCC2 retest ouab: KCC2 (human) modulation, ouabain retest. shares compounds with KCC2 mod. HEK293-KCC2, thallium flux FluoZin2 fluorescence; bidirectional: low = inhibitor, high = activator. raw Tl+ flux slope (below DMSO = inhibition, above = activation) at 10 µM. hit rate 48% among 3,700. AID 1717;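 active means thallium flux slope beyond 3 SD from same-plate DMSO control mean in most replicates, usually higher, sometimes lower; inconclusive means repeat tests gave conflicting results; inactive means no significant difference from controls in most replicates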;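 further: slope of initial-normalized fluorescence between seconds 10 and 20 after thallium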
HEK counter2: counter-screen for KCC2 modulators: effect in parental HEK293 cells. shares compounds with KCC2 mod. thallium flux FluoZin-2 fluorescence slope. thallium flux slope at 10 µM. hit rate 33% among 3,700. AID 1718;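 active means thallium flux slope above the same plate's solvent-control mean plus 3 SD in both duplicate wells; inconclusive means duplicate wells that disagreed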;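 further: run without ouabain in cells lacking the KCC2 cotransporter; slope of fluorescence scaled to its starting value between 10 and 20 s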
Starred values were filed as active, the others as inactive; i = inactive; ? = inconclusive; . = not tested or not shown; + = active, no number. A selection: hits, their analogues and other compounds. The true share with any hit is near 4.1%.

SMILES	ROMK primary	KCC2 mod	Dynein cargo inh	DTT redox prof	Autophagy HCS	KCC2 sec1	KCC2 bumet counter	KCC2 sec2	HEK counter1	KCC2 retest ouab	HEK counter2
O=[N+]([O-])c1ccc(-c2nc(=S)c3c(o2)CCCC3)cc1	0.83	34*	0.35	0	i	0.018*	0.027*	0.038	0.033*	0.042*	0.016*
O=C(NCc1cccs1)c1cc(-c2ccncc2)nc2ccc(Br)cc12	1.3	-0.86	0.11	11	i	.	.	.	.	.	.
CCCC(=O)Nc1sc2c(c1C(=O)OC)C(C(=O)OC)CC2 (stereo unspecified)	.	0.85	-0.41	1	i	.	.	.	.	.	.
Fc1ccc(N2CCN(C(=S)NCC3CCCO3)CC2)cc1 (stereo unspecified)	-0.8	-2.6*	-0.52	-1	i	0.0067	0.0059	0.028	0.0063	?	0.0094
COc1cc(/C=N/NC(=O)C23CC4CC(CC(C4)C2)C3)cc(Br)c1O	-0.66	0.00032	-0.46	0	i	.	.	.	.	.	.
CCc1cc2c(=O)n(Cc3ccco3)c(SCC(=O)N(C)C3CCS(=O)(=O)C3)nc2s1 (stereo unspecified)	-0.069	0.18	-0.3	5	i	.	.	.	.	.	.
CCOc1ccccc1NC(=O)COC(=O)c1cc[n+]([O-])cc1	.	0.19	0.37	.	.	.	.	.	.	.	.
CC1(C)Cc2ccccc2-c2nnc(-c3ccc4ccccc4n3)n21	.	-0.34	0.27	3	i	.	.	.	.	.	.
O=C(NC1CCCCC1)c1ccc(S(=O)(=O)NCc2ccco2)cc1	1.1	0.52	1.8	2	i	.	.	.	.	.	.
Cc1cc2oc(=O)cc(CN3CCN(S(=O)(=O)c4cccs4)CC3)c2cc1C	.	-0.25	-0.59	0	i	.	.	.	.	.	.
CCOc1ccc(Nc2nc(NCCN3CCOCC3)nc(OC)n2)cc1	0.3	.	0.088	0	i	0.0088	?	0.035	0.0078	0.019	0.012
CCN(C1CCCCC1)S(=O)(=O)c1cc(C)ccc1OC	-1.6	-0.4	-0.32	0	i	.	.	.	.	.	.
COc1ccc(OC)c(NC(=O)CC(NC(C)=O)c2ccccc2)c1 (stereo unspecified)	1.3	1.3	-0.17	0	i	.	.	.	.	.	.
COc1ccc(CNC(=O)/C=C/c2ccccc2[N+](=O)[O-])cc1	0.91	0.77	-0.3	2	i	.	.	.	.	.	.
COc1ccc(C2C(C(N)=O)=C(C)Nc3nc(-c4ccccc4)nn32)cc1OC (stereo unspecified)	.	5.5*	-0.76	-2	i	0.0069	?	0.029	0.0082	0.019	?
CC(=O)NNC(=O)c1sc(=S)n2c1[nH]c(=O)c1sccc12	0.71	8.2*	-0.23	0	i	0.0076	0.01*	0.028	0.012*	?	0.012*
C/C(=N/NC(=S)Nc1cccc(C)c1)c1cccc([N+](=O)[O-])c1	-1.1	30*	-0.42	0	i	0.0087	0.037*	?	0.037*	0.036*	0.027*
CN(Cc1ccccc1)S(=O)(=O)c1ccc(N2CCOCC2)nc1	.	0.085	-0.8	.	.	.	.	.	.	.	.
Cn1cc(CN2C[C@]3(C)C[C@H]2CC(C)(C)C3)c(-c2ccc3c(c2)OCCO3)n1	-0.9	-0.055	-0.27	10	i	.	.	.	.	.	.
COc1cccc(N=Nc2c(N)[nH][nH]c2=O)c1	.	-0.21	-0.52	0	i	.	.	.	.	.	.
O=C1C2CCCN2C(c2ccccc2F)N1c1cccc(Cl)c1 (stereo unspecified)	.	-3.7*	-0.52	-3	?	0.0073	?	0.031	?	0.02	0.012
COc1ccc(S(=O)(=O)NCCSCc2ccco2)cc1Cl	-1.9	6.4*	-0.92	1	i	0.006	0.0045	0.03	0.0071	0.017	0.011
Cc1ccc2c(c1)C1CN(C)CCC1N2C(=S)NC(=O)c1ccc(Cl)cc1Cl (stereo unspecified)	.	61*	-0.26	.	.	0.023*	0.11*	0.03	0.032*	0.061*	0.013*
CCc1c(C)c(C#N)c2nc3ccccc3n2c1NCCN(C)C	-0.12	-0.5	-0.96	0	i	.	.	.	.	.	.
CC(C)c1ccc(N2C(=O)CC(Sc3ncn[nH]3)C2=O)cc1 (stereo unspecified)	-1.1	.	0.81	0	i	.	.	.	.	.	.
SMILES	ROMK primary	KCC2 mod	Dynein cargo inh	DTT redox prof	Autophagy HCS	KCC2 sec1	KCC2 bumet counter	KCC2 sec2	HEK counter1	KCC2 retest ouab	HEK counter2
Cc1cc2nc(CS(=O)(=O)c3ccccc3)cc(=O)n2[nH]1	0.58	-1.9	-0.5	0	i	.	.	.	.	.	.
Oc1c(C=Nc2ccccc2)sc2ccccc12	-0.53	2.8*	-0.39	0	i	0.0069	0.0065	0.029	0.0069	?	0.01
CC(C)(C)c1ccc(/C=C/C(=O)Nc2nncs2)cc1	-0.049	0.87	-0.31	0	i	.	.	.	.	.	.
Cc1c(C(=O)O)oc2c1/C(=N\O)CCC2	.	0.21	-0.45	0	i	.	.	.	.	.	.
S=c1nc(-c2ccccc2)c(-c2ccccc2)n[nH]1	.	6*	-1.3	.	.	0.0061	0.014*	0.036	0.016*	?	0.02*
O=C(CSc1nc(O)c(C2CCCCC2)c(=O)[nH]1)N1CCOCC1	1.3	1.2	-0.22	0	i	.	.	.	.	.	.
COc1ccc(C(=O)NC2=Nc3ccccc3N=C(C)C2c2ccccc2)cc1 (stereo unspecified)	.	0.037	-0.82	.	.	.	.	.	.	.	.
N=C1C(c2nc3ccccc3s2)=C(O)CN1Cc1ccco1	.	3.6*	-0.93	0	+	0.0062	?	0.029	0.0075	0.018	0.011
O=C(CSc1ccccn1)Nc1cccc(NC(=O)CSc2ccccn2)n1	1.3	.	0.83	0	i	?	?	0.032	0.007	0.021	0.01
